Measurements reported in ChEMBL document CHEMBL1155364, “Inhibitors of HIV-1 attachment. Part 4: A study of the effect of piperazine substitution patterns on antiviral potency in the context of indole-based derivatives” (Bioorg Med Chem Lett, 2009).

Legend:
[1] = Metabolic stability in human liver microsomes after 10 mins; type: ADME, Microsome; details: read-out: Stability
[2] = Metabolic stability in rat liver microsomes after 10 mins; type: ADME, Microsome; details: read-out: Stability
[3] = (§1) Permeability across monolayer of human Caco-2 cell; type: ADME, cell-based; details: read-out: permeability
[4] = test system: Human immunodeficiency virus 1; experiment: Antiviral activity against HIV1 infected HeLa67 after 3 days by luciferase reporter assay; type: functional, organism-based; details: Human immunodeficiency virus 1, HeLa67, 72 h
[5] = Cytotoxicity against human HeLa67 cell after 3 days by XTT assay; type: cell-based; details: HeLa67 cells
How it was run: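 HeLa67 cells exposed to test compounds in parallel with the antiviral assay; XTT read-out 3 days after compound addition, giving CC50.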

Caco-2 = experiment: as §1; type: ADME, cell-based

Structure (SMILES) | remaining at 10 min [1] | remaining at 10 min [2] | Papp [3] | EC50 [4] | CC50 at 72 h [5] | permeability (Caco-2)
O=C(C(=O)N1CCN(C(=O)c2ccccc2)CC1)c1c[nH]c2cccc(F)c12 | 98% | 51% | 4.7 ×10⁻⁶ cm/s |  |  | 
COc1cccc2[nH]cc(C(=O)C(=O)N3CCN(C(=O)c4ccccc4)CC3)c12 | 100% | 88% | 4.3 ×10⁻⁶ cm/s |  |  | 
CC(C)C1CN(C(=O)C(=O)c2c[nH]c3cccc(F)c23)CCN1C(=O)c1ccccc1 (stereo not drawn) | 63% | 39% | 16.1 ×10⁻⁶ cm/s |  |  | 
O=C(NCCCNC(=O)c1ccccc1)C(=O)c1c[nH]c2cccc(F)c12 |  |  |  | > 50 µM | > 300 µM | 
CN(CCN(C)C(=O)c1ccccc1)C(=O)C(=O)c1c[nH]c2cccc(F)c12 |  |  |  | > 50 µM | > 300 µM | 
CC(C)(C)C1CN(C(=O)c2ccccc2)CCN1C(=O)C(=O)c1c[nH]c2cccc(F)c12 (stereo not drawn) | 68% | 49% | 17 ×10⁻⁶ cm/s |  |  | 
O=C(C(=O)N1CCCN(C(=O)c2ccccc2)CC1)c1c[nH]c2cccc(F)c12 |  |  |  | > 50 µM | > 300 µM | 
CCCCCC1CN(C(=O)C(=O)c2c[nH]c3cccc(F)c23)CCN1C(=O)c1ccccc1 (stereo not drawn) | 45% | 3% | 6.9 ×10⁻⁶ cm/s |  |  | 
CCCC1CN(C(=O)c2ccccc2)CCN1C(=O)C(=O)c1c[nH]c2cccc(F)c12 (stereo not drawn) | 52% | 11% | 17.2 ×10⁻⁶ cm/s |  |  | 
CCCCCC1CN(C(=O)c2ccccc2)CCN1C(=O)C(=O)c1c[nH]c2cccc(F)c12 (stereo not drawn) | 29% | 0% | 15.4 ×10⁻⁶ cm/s |  |  | 
CC(C)(C)C1CN(C(=O)C(=O)c2c[nH]c3cccc(F)c23)CCN1C(=O)c1ccccc1 (stereo not drawn) | 58% | 44% | 19 ×10⁻⁶ cm/s |  |  | 
C[C@H]1CN(C(=O)c2ccccc2)CCN1C(=O)C(=O)c1c[nH]c2cccc(F)c12 | 85% | 32% | 8.8 ×10⁻⁶ cm/s |  |  | 
CCC1CN(C(=O)C(=O)c2c[nH]c3cccc(F)c23)CCN1C(=O)c1ccccc1 (stereo not drawn) | 63% | 25% | 17.1 ×10⁻⁶ cm/s |  |  | 
CC1CN(C(=O)c2ccccc2)CCN1C(=O)C(=O)c1c[nH]c2cccc(F)c12 (stereo not drawn) | 82% | 12% | 7.2 ×10⁻⁶ cm/s |  |  | 
CCCC1CN(C(=O)C(=O)c2c[nH]c3cccc(F)c23)CCN1C(=O)c1ccccc1 (stereo not drawn) | 50% | 25% | 15.4 ×10⁻⁶ cm/s |  |  | 
C[C@@H]1CN(C(=O)c2ccccc2)[C@@H](C)CN1C(=O)C(=O)c1c[nH]c2cccc(F)c12 | 43% | 0% | 5 ×10⁻⁶ cm/s |  |  | 
O=C(NCCNC(=O)c1ccccc1)C(=O)c1c[nH]c2cccc(F)c12 |  |  |  | > 50 µM | > 300 µM | 

Structure (SMILES) | remaining at 10 min [1] | remaining at 10 min [2] | Papp [3] | EC50 [4] | CC50 at 72 h [5] | permeability (Caco-2)
COc1cccc2[nH]cc(C(=O)C(=O)N3CCN(C(=O)c4ccccc4)C[C@H]3C)c12 | 84% | 56% | 4.6 ×10⁻⁶ cm/s |  |  | 
O=C(C(=O)N1CC2CC1CN2C(=O)c1ccccc1)c1c[nH]c2cccc(F)c12 (stereo not drawn) |  |  |  | > 50 µM | > 300 µM | 
CCC1CN(C(=O)c2ccccc2)CCN1C(=O)C(=O)c1c[nH]c2cccc(F)c12 (stereo not drawn) | 55% | 8% | 15 ×10⁻⁶ cm/s |  |  | 
CC(C)CC1CN(C(=O)C(=O)c2c[nH]c3cccc(F)c23)CCN1C(=O)c1ccccc1 (stereo not drawn) | 35% | 13% | 19 ×10⁻⁶ cm/s |  |  | 
C[C@@H]1CN(C(=O)c2ccccc2)CCN1C(=O)C(=O)c1c[nH]c2cccc(F)c12 | 74% | 2% | 5.4 ×10⁻⁶ cm/s |  |  | 
CC(C)C1CN(C(=O)c2ccccc2)CCN1C(=O)C(=O)c1c[nH]c2cccc(F)c12 (stereo not drawn) | 59% | 31% | 16.5 ×10⁻⁶ cm/s |  |  | 
O=C(NC1CCCC(NC(=O)c2ccccc2)C1)C(=O)c1c[nH]c2cccc(F)c12 (stereo not drawn) |  |  |  | > 50 µM | > 300 µM | 
CN(CCCN(C)C(=O)c1ccccc1)C(=O)C(=O)c1c[nH]c2cccc(F)c12 |  |  |  | > 50 µM | > 300 µM | 
C[C@@H]1CN(C(=O)c2ccccc2)C[C@H](C)N1C(=O)C(=O)c1c[nH]c2cccc(F)c12 | 55% | 2% | < 1.5 ×10⁻⁶ cm/s |  |  | 
CC1CN(C(=O)C(=O)c2c[nH]c3cccc(F)c23)CCN1C(=O)c1ccccc1 (stereo not drawn) | 100% | 32% | 3.6 ×10⁻⁶ cm/s |  |  | 
COc1cccc2[nH]cc(C(=O)C(=O)N3CCN(C(=O)c4ccccc4)CC3C)c12 (stereo not drawn) | 84% | 72% |  |  |  | Not Active
COc1cccc2[nH]cc(C(=O)C(=O)N3CCN(C(=O)c4ccccc4)C[C@@H]3C)c12 | 98% | 75% |  |  |  | Not Active
CC(C)CC1CN(C(=O)c2ccccc2)CCN1C(=O)C(=O)c1c[nH]c2cccc(F)c12 (stereo not drawn) | 38% | 7% | 17.1 ×10⁻⁶ cm/s |  |  | 
C[C@@H]1CN(C(=O)C(=O)c2c[nH]c3cccc(F)c23)C[C@H](C)N1C(=O)c1ccccc1 | 69% | 16% | 7.3 ×10⁻⁶ cm/s |  |  | 
C[C@@H]1CN(C(=O)c2ccccc2)[C@H](C)CN1C(=O)C(=O)c1c[nH]c2cccc(F)c12 (relative stereo) | 76% | 59% | 9.6 ×10⁻⁶ cm/s |  |  | 
O=C(N[C@H]1CCCC[C@H]1NC(=O)c1ccccc1)C(=O)c1c[nH]c2cccc(F)c12 (relative stereo) |  |  |  | 30.5 µM | 65 µM | 
O=C(N[C@H]1CCCC[C@@H]1NC(=O)c1ccccc1)C(=O)c1c[nH]c2cccc(F)c12 (relative stereo) |  |  |  | > 50 µM | > 300 µM | 
